Sampled rows, rich in hits. Any-hit rate of the full collection: about 1.4%.
HIV Env fusion = inhibitors of HIV Env-mediated cell fusion; AID 651610; inhibition, % at 12.3 µM; HeLa-JRFL Env/CEM21 cell fusion, luciferase; 360,000 compounds, 1.1% hits;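 active means mean replicate inhibition score of at least 50 and every replicate individually at or above 50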
FN deposit inh = fibronectin deposition inhibition. AH1F fibroblasts, Alexa488-fibronectin deposition fluorescence, overnight. inhibition, % at 12.6 µM. 350,000 compounds, 0.086% hits. AID 743247;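 active means mean inhibition across replicates of 30% or more, regardless of how many single replicates reach that level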
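Material: AH1F fibroblasts assembling fluorescent fibronectin matrix; amount: 10000 AH1F cells/well; medium: DMEM, 2% serum; reagent: Alexa488-fibronectin, 24 nM final in well; dosing: single compound dose, delivered by pin transfer; incubation: 1 h adhesion, overnight exposure; detection: fluorescence after three HBSS washes, excitation 485 nm, emission 525 nm; measure: fibronectin deposition inhibition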
ERp5 block = inhibitors of human ERp5; 350,000 compounds, 0.05% hits; ERp5 insulin aggregation, absorbance 650 nm, 90 min; AID 651711; inhibition, % at 9.99 µM;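 active means mean replicate inhibition above about 25%, with every replicate also reaching it, limit read from the data, passing the limit was not always enough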
Target sequence (Q15084 whole entry, looked up): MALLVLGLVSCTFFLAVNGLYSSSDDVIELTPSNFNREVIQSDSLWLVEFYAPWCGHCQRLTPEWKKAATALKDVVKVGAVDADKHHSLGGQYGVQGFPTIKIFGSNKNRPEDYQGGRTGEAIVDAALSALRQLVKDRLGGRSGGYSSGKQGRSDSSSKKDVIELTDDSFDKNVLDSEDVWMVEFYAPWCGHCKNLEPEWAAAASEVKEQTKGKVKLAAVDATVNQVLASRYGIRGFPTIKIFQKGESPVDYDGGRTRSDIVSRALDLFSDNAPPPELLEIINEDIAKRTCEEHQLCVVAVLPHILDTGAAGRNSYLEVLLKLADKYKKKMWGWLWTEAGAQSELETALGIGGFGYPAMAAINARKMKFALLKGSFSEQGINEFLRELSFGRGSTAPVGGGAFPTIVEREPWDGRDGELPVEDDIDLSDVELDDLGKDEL
INS-1E GSIS act = GLuc luminescence reporter in INS-1E cells, primary screen for activators of glucose-dependent secretion of insulin; activation, % at 16.6 µM; 370,000 compounds, 0.61% hits; AID 743287; INS-1E GLuc reporter insulin secretion, 2-3 h;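 active means lowest replicate activation of at least 40%, so every replicate reaches that level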
PDI inh = inhibitors of human protein disulfide isomerase | 350,000 compounds, 0.052% hits | inhibition, % at 10 µM | PDI insulin aggregation turbidity, A650, 90 min;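 active means mean inhibition across replicates of 30% or more, whatever share of single replicates reach that level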
Hits are given with their value; - = inactive; ? = inconclusive; . = no result given; [ ] = remark or other dose.

SMILES	HIV Env fusion	FN deposit inh	ERp5 block	INS-1E GSIS act	PDI inh
C[C@@H]1CN([C@H](C)CO)C(=O)c2cc(NC(=O)c3ccccc3)ccc2O[C@@H](C)CCCCO[C@H]1CN(C)Cc1ccc(C(F)(F)F)cc1	69[16.7 µM]	.	-	-	.
COc1ccccc1NC(=O)N1C[C@@H]2[C@H](c3ccccc31)[C@H](CO)N2CC1CCCC1	.	.	-	-	.
CCOC(=O)C1=C(COC(=O)Cc2ccccc2F)NC(=O)NC1C (stereo not given)	-	-	-	42	-
CCOC(=O)c1ccc(-n2[nH]c(-c3ccccc3)cc2=O)cc1	57.7	.	.	.	-
Cc1cc2ncn(S(=O)(=O)N3CCCCC3)c2cc1C	83	-	.	.	-
COc1ccccc1NC(=O)CN(c1ccc(C23CC4CC(CC(C4)C2)C3)cc1)S(C)(=O)=O	104	-	.	-	-
O=C(O)C[C@@H]1C[C@@H]2c3cc(NC(=O)Nc4ccccc4F)ccc3O[C@@H]2[C@H](CO)O1	-	.	-	-	.
O=C(c1ccc(S(=O)(=O)Nc2ccc(F)cc2)cc1)N1CCN(C(=O)c2ccco2)CC1	73.2	-	.	.	-
COc1ccc(-c2cc(C(=O)NCc3ccc(Cl)cc3)no2)cc1OC	-	.	.	-	-
CCOc1ccc(NC(=O)c2ccc(CN3CCc4ccccc4C3)cc2)cc1	-	-	-	-	-
CCCCCCCCCCCCCCCC[n+]1ccccc1	-	-	-	497.2	?
Cc1cc(S(=O)(=O)Nc2ccc(C(=O)N3CCN(C(=O)c4ccco4)CC3)cc2)ccc1F	-	-	.	.	-
Cc1ccc(S(=O)(=O)N(C)C[C@@H]2OCc3ccccc3-c3ccccc3C(=O)N([C@H](C)CO)C[C@@H]2C)cc1	.	-	-	-	.
Cn1nnnc1Sc1ncnc2scc(-c3ccccc3)c12	-	-	-	45.4	-
C=C1C(=O)OC2C1CCC(C)=C1C(=O)C3OC3(C)C12 (stereo not given)	.	.	-	133.6	.
CN(C[C@H](Cc1ccccc1)N(C[C@H](Cc1ccccc1)N(CC1(c2ccccc2)CC1)N=O)N=O)N=O	98	-	-	.	-
C[C@@H]1CN([C@H](C)CO)C(=O)Cc2cc(NC(=O)Nc3cccc4ccccc34)ccc2O[C@@H]1CN(C)C(=O)Nc1cccc2ccccc12	-	.	52.0	-	.
COCCOC(=O)C1=C(C)NC(=O)N(C(C)=O)C1c1ccc(Cl)cc1 (stereo not given)	-	-	.	55.7	-
COc1cc(OC)c(C(=O)Nc2ccc3ccccc3c2)cc1OC	.	.	.	.	-
OC[C@@H]1[C@H](c2ccc(C3=CCCC3)cc2)[C@@H](CNC2CCCC2)N1CC1CC1	.	-	-	-	.
COc1ccc(OC)c(NC(=O)COc2ccc3c(c2)CCC3)c1	70.1	-	-	-	-
CC(C)NC(=O)N[C@@H]1CC[C@H](CC(=O)N2CCCCC2)O[C@@H]1CO	-	-	-	-	.
CN(C)CC(=O)N1CC2(C1)[C@H](c1ccccc1)[C@H](CO)N2S(C)(=O)=O	.	-	-	-	.
COC(=O)C1=C(C)N(Cc2cccc(C(F)(F)F)c2)C(=NCc2ccc(OC)cc2)NC1c1ccccc1C(F)(F)F (stereo not given)	-	-	-	40	.
C[C@H]1CN([C@@H](C)CO)C(=O)c2c(c3ccccc3n2C)-c2ccccc2CO[C@H]1CN(C)C(=O)Nc1ccccc1	.	-	-	-	.
SMILES	HIV Env fusion	FN deposit inh	ERp5 block	INS-1E GSIS act	PDI inh
COc1ccc(S(=O)(=O)Nc2ccc3c(c2)CC(=O)N([C@@H](C)CO)C[C@@H](C)[C@H](CN(C)S(=O)(=O)c2ccc(C)cc2)O3)cc1	-	-	-	-	.
CCN(c1nc(N)c(C(=O)N=C(N)N)nc1Cl)C(C)C	69.0	-	-	-	-
CCCCCCCCCCCCCCCC[n+]1ccc(C(N)=O)cc1	?	-	.	-	-
O=C(/C=C1\SC(=O)N(CC(=O)Nc2ccc(Cl)cc2)C1=O)Nc1ccc(F)cc1	-	-	-	-	-
Cn1c(=O)c2c(nc(SCC(=O)NCc3ccc4c(c3)OCO4)n2Cc2ccc(F)cc2)n(C)c1=O	137.5	-	.	.	-
CC(C)CN(C(=O)COC(=O)C12CC3CC(CC(C3)C1)C2)c1c(N)n(Cc2ccccc2)c(=O)[nH]c1=O	69.6	-	-	-	-
Nc1nc(N)c2cc(Sc3ccc4ccccc4c3)ccc2n1	-	-	-	.	-
CC12CC3CC(C)(C1)CC(C(=O)NCc1ccncc1)(C3)C2	101	-	-	-	-
CCCc1cc(NCC2CCCO2)n2c(nc3ccccc32)c1C#N (stereo not given)	-	.	.	56.6	-
COc1ccc2c3c(n(C)c2c1)[C@H](CO)N(C(=O)CC1CC1)CC31CCN(Cc2ccncc2)CC1	.	.	-	-	.
C[C@H]1CCCCO[C@H](CN(C)Cc2ccc(C(=O)O)cc2)[C@@H](C)CN([C@@H](C)CO)C(=O)c2cc(NC(=O)Nc3ccccc3)ccc2O1	-	-	-	-	.
COCCn1c(C(=O)N(C)C)cc2c1C[C@H]1CN(C(=O)c3ccccc3)[C@@](Cc3ccc(F)cc3)(C(=O)OC)[C@@H]21	-	-	-	-	.
O=c1c(Br)ccc(Br)cc1Br	-	36.4	-	-	-
O=[N+]([O-])c1cccc(N(CC(O)CN2CCCC2)S(=O)(=O)c2ccccc2)c1 (stereo not given)	-	-	-	-	-
CC1CCN(C(=O)c2ncn3c2C(=O)N[C@H](C)C3)CC1	71.9	-	-	.	.
CCc1ccc(-c2nc(CN3CCC(C(=O)NCc4ccccc4OC)CC3)c(C)o2)cc1	-	-	.	.	-
C[C@H](CO)N1C[C@H](C)[C@H](CN(C)S(=O)(=O)c2ccccc2)Oc2ccc(NC(=O)CCN3CCOCC3)cc2C1=O	.	.	-	-	.
N#Cc1c(-c2cccc(Br)c2)cc(-c2cccnc2)nc1N	.	.	.	90	-
CNc1nc(Cl)nc2c1ncn2-c1ccccc1	-	-	-	86.8	-
N#C[C@H]1[C@@H](c2ccc(C3=CCCC3)cc2)[C@H](CO)N1C(=O)Cc1ccncc1	-	-	-	-	.
C[C@@H]1CN([C@H](C)CO)C(=O)c2cc(NS(C)(=O)=O)ccc2O[C@@H](C)CCCCO[C@@H]1CN(C)Cc1ccccc1	-	.	-	-	.
COC(=O)C1=C(C)N(Cc2cccc(C(F)(F)F)c2)C(=NCc2ccc(C(F)(F)F)cc2)NC1c1ccccc1C(F)(F)F (stereo not given)	-	-	-	-	.
Cc1nc2ccccc2c2nc(NC(=O)C(F)(F)F)nn12	-	-	-	50	-
CCOC(=O)Cn1c(=NC(=O)c2cccs2)sc2cc(C(=O)OC)ccc21	-	-	.	89.6	-
